APJ agonist = agonists of human apelin receptor APJ, primary screen, CHO-K1 cells, PathHunter beta-arrestin, luminescence; 0% DMSO wells, 100% apelin; 330,000 tested, 0.11% active; activation, % at 20 µM; AID 2520, 2010;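 active means activation more than six SD over the plate average, tested at 20 µM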
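Test system: CHO-K1 APJ beta-arrestin complementation cell line | Compound: Single test compound dose, 20 µM final, 1% DMSO | Incubation: Compound 90 min 25 °C, reagent 1 h | Measured by: beta-gal luminescence | Read-out basis: APJ–arrestin association signal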
EBI2 antag = EBI2 receptor antagonists, beta-arrestin recruitment, primary screen, cell-based, luminescence, 7a,25-OHC stimulation, uHTS; 7a,25-OHC stimulated; inhibition, % at 5 µM; 360,000 tested, 0.81% active; AID 651636, 2012; in the data active means inhibition above about 38%;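 further: enzyme fragment complementation signal reports receptor beta-arrestin coupling in cells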
CCR6 antag = CCR6 receptor antagonists, primary screen, cell-based, CHO-K1, luminescence, beta-arrestin, uHTS; CHO-K1 CCR6 PathHunter beta-arrestin, CCL20-stimulated; inhibition, % at 20 µM; AID 493098, 2011; 340,000 tested, 0.49% active; C-C chemokine receptor type 6 (Homo sapiens), P51684;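 active means compounds whose inhibition of the agonist-driven luminescence signal at 20 µM reaches about 50%, limit read from the data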;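 further: cells stimulated with CCL20 at 14 nM final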
Target sequence (P51684 whole entry, looked up): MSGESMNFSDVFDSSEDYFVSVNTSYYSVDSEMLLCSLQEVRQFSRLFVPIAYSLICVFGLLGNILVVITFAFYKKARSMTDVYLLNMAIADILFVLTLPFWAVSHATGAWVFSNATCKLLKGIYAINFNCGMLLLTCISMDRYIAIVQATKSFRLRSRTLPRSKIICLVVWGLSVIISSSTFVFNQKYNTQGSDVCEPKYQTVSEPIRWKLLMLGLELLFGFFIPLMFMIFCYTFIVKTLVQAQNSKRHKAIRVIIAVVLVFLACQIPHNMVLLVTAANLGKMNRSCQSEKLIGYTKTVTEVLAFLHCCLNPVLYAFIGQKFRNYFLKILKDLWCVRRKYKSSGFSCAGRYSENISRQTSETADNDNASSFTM
CXCR6 block = CXCR6 receptor inhibitors, primary screen, cell-based, beta-arrestin, luminescence, CHO-K1 PathHunter, 1536-well. AID 602244, 2012. inhibition, % at 20 µM. 360,000 tested, 0.36% active. C-X-C chemokine receptor type 6 (Homo sapiens), O00574; in the data active means inhibition above about 34%, passing the limit was not always enough;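 further: antagonist mode with CXCL16 agonist at 10 nM final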
APJ antagonist = antagonists of human apelin receptor APJ, primary screen, CHO-K1 cells, beta-arrestin complementation, luminescence; 330,000 tested, 0.32% active; P35414; inhibition, % at 20 µM;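 active means inhibition above about 40% at 20 µM, limit read from the data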;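 further: cells challenged with 10 nM apelin-13 agonist together with compound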
EBI2 conf = EBI2 antagonist hit retest, beta-arrestin, confirmation, cell-based, single concentration, luminescence, 7a,25-OHC stimulation | shares compounds with EBI2 antag | 7a,25-OHC antagonism | inhibition, % at 5 µM | 2,400 tested, 29% active | AID 651997, 2013;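 active means inhibition of at least 50%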
EBI2 agonist = EBI2 agonist activity of antagonist hits, confirmation, counter-screen for EBI2 antagonist project, cell-based, single concentration, agonist mode, luminescence | shares compounds with EBI2 antag | EBI2-expressing cells, 60 min; 0% vehicle, 100% 7α,25-dihydroxycholesterol control | activation, % at 5 µM | 2,400 tested, under 10 active | AID 652000, 2013;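 active means activation of at least 50%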
bGal cs = E. coli beta-galactosidase enzyme inhibition, confirmation, counter-screen for EBI2 antagonist project, biochemical, luminescence, single concentration | 2,400 tested, 1% active | inhibition, % at 5 µM | purified beta-galactosidase, luminescent Galacton Star, 15 min | shares compounds with EBI2 antag | AID 652176, 2013;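 active means replicate-average signal at least 3 plate SD below neutral wells, shown as high inhibition, flagging enzyme-inhibiting false positives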;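 further: higher means stronger loss of beta-gal luminescence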
Numbers stand for hits; i = inactive; nt = not tested or not shown. Rows were chosen to be rich in hits. Some 1.5% of all compounds tested hit in one or more screens of this group.

SMILES	APJ agonist	EBI2 antag	CCR6 antag	CXCR6 block	APJ antagonist	EBI2 conf	EBI2 agonist	bGal cs
CN1CCC(N(C)S(=O)(=O)c2ccc(NC(=O)COc3ccc(Cl)cc3)cc2)CC1	i	54	i	i	i	i	i	i
COc1ccc(-c2nc(N)nc(C)c2-c2ccc(Cl)cc2)c(O)c1	i	80	i	i	i	62	i	i
COc1cc2nc(CN3CCN(S(=O)(=O)c4ccc(C)c(C)c4)CC3)[nH]c(=O)c2cc1OC	i	47	i	i	i	i	i	i
CCOC(=O)c1c(/N=C/N(C)C)sc2c1CCC2	i	i	i	i	i	nt	nt	nt
O=C(Nc1nc(-c2cccs2)cs1)c1cccc(S(=O)(=O)N2CCCCCC2)c1	i	i	i	i	i	nt	nt	nt
CC1CC(=O)Nc2ccccc2N1C(=O)CN1CCN(C=O)CC1 (stereo not drawn)	i	i	i	i	i	nt	nt	nt
C#CC[N+]1(CC#Cc2cccc3ccccc23)CCOCC1	i	i	i	i	i	nt	nt	nt
COc1ccc(/C=C/C(=O)c2ccc3c4c(cccc24)CC3)cc1	i	56	i	i	i	i	i	i
COc1cc(OC)c(C=NNC(=S)NC23CC4CC(CC(C4)C2)C3)c(OC)c1	nt	54	i	i	nt	i	i	i
Cn1c(O)c(C2=c3ccccc3=NC2=O)[nH]c1=S	i	i	nt	i	i	nt	nt	nt
Cc1[nH]c2ccc(C(=O)N3CCN(Cc4ccccc4)CC3)cc2c1C	i	65	i	i	i	i	i	i
CCOC(=O)C1CCN(C(=O)c2cc3c(C)cc(C)cc3[nH]2)CC1	i	46	i	i	i	i	i	i
CCN(CC(=O)Nc1ccc(NC(C)=O)cc1)C(=O)CCCOc1ccc(C(C)(C)C)cc1	i	i	i	i	i	nt	nt	nt
COc1ccc(C(=O)C2CCN(C(=O)c3ccc(C)cc3)CC2)cc1	i	53	i	i	i	i	i	i
COc1ccccc1N(CC(=O)NCCSc1ccc(Cl)cc1)S(C)(=O)=O	i	80.1	i	i	i	62.3	i	i
Cn1cnc([N+](=O)[O-])c1S(=O)(=O)Nc1ccccc1	nt	i	i	i	nt	nt	nt	nt
CCOC(=O)c1cc2occc2n1CC(=O)NCCOC	i	i	i	i	i	nt	nt	nt
CN(CC(=O)Nc1ccc(Cl)cc1)C(=O)c1cccc(S(=O)(=O)N2CCN(Cc3ccccc3)CC2)c1	i	62	i	i	i	i	i	i
Cc1cccn2c(=O)c3cc(C(=O)NC4CCCC4)c(=N)n(Cc4ccc(F)cc4)c3nc12	i	i	i	i	i	nt	nt	nt
COc1ccc(-c2csc(NC(=O)Cc3cccc4ccccc34)c2C(=O)O)cc1	nt	i	i	i	nt	nt	nt	nt
COc1ccc(C(=O)N2CCCCC2c2cc(C(=O)NCc3ccc(Cl)c(Cl)c3)no2)cc1 (stereo not drawn)	nt	i	nt	i	nt	nt	nt	nt
C/C(=N\NC(=O)C1COc2ccccc2O1)c1ccc(C)o1 (stereo not drawn)	i	i	i	i	i	nt	nt	nt
COc1cc(C=O)ccc1OCCOCCOc1ccc(Cl)cc1Cl	i	i	i	i	i	nt	nt	nt
CCOc1ccc(NC(=O)c2cc3ccccc3cc2OC)cc1	i	54	i	i	i	i	i	i
COc1ccccc1N1CCN(C(=O)c2cc(=O)c3ccc(C)cc3o2)CC1	i	i	i	i	i	nt	nt	nt

Assay outcomes: PubChem BioAssay, Sanford-Burnham Center for Chemical Genomics
